Measured values taken from ChEMBL document CHEMBL1275590, “Novel arylimidamides for treatment of visceral leishmaniasis” (Antimicrob Agents Chemother, 2010).
Active and inactive are the calls of the source.

How the values were obtained:
[1] = Oral bioavailability in Swiss Webster mouse at 16.5 mg/kg by HPLC-MS/MS analysis; format: ADME, organism-based; conditions: in vivo
Summary of the method: (§1)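 Male Swiss Webster mice (n = 3 per time point), single dose by oral gavage (sterile water solution) or tail-vein bolus i.v. (water diluted 1:1 with 2× saline, over ~10–20 s); dose volume 5 ml/kg. Terminal blood sampled from 5 min to 72 h postdose; plasma quantified by HPLC-MS/MS (positive-ion SRM). Noncompartmental analysis gave Cmax, Tmax, AUC0-∞, CL, Vss; bioavailability from p.o. versus i.v. exposure.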

[2] = Tmax in Swiss Webster mouse at 131 mg/kg, po by HPLC-MS/MS analysis; format: ADME, organism-based; parameters: dose 131 mg/kg, route oral; conditions: in vivo; summary of the method: as §1
Mus musculus [3] = experiment: Toxicity in BALB/c mouse assessed as occurrence of hemorrhage at 150 mg/kg/day, po; format: organism-based; parameters: route oral; conditions: in vivo
Summary of the method: (§2)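 Female BALB/c mice (n = 5 per dose), dosed once daily for 5 consecutive days p.o. (20 ml/kg) or i.v. (10 ml/kg) with compound in sterile water, prepared fresh daily under yellow light. Vehicle controls n = 5 per route. Clinical observations, body weights, serum chemistry and hematology on day 6 before necropsy; histopathology of formalin-fixed tissues. Chemistry analysed by one-way ANOVA with Dunnett's posttest.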

Mus musculus [4] = experiment: Renal toxicity in BALB/c mouse assessed as phosphorus level in serum at 10 mg/kg/day, iv administered for five days ((Rvb= 6.1 mg/dl); format: organism-based; parameters: route intravenous; conditions: in vivo; summary of the method: as §2
[5] = Cmax in Swiss Webster mouse at 66 mg/kg, po by HPLC-MS/MS analysis; format: ADME, organism-based; parameters: dose 66 mg/kg, route oral; conditions: in vivo
Summary of the method: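 Male Swiss Webster mice, n = 3 per time point. For i.v., the compound was dissolved in sterile water, diluted 1:1 with 2× saline, and given as a tail-vein bolus over ~10–20 s. For p.o., it was given by gavage in sterile water. Dose volume was 5 ml/kg. Terminal plasma was taken from 5 min to 72 h and measured by HPLC-MS/MS (calibration 2.5–10,000 nM). Parameters came from noncompartmental analysis.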

[6] = Tmax in Swiss Webster mouse at 1 mg/kg, iv by HPLC-MS/MS analysis; format: ADME, organism-based; parameters: dose 1 mg/kg, route intravenous; conditions: in vivo; summary of the method: as §1
Mus musculus [7] = experiment: Toxicity in BALB/c mouse at 50 mg/kg/day, po administered for five days; format: organism-based; parameters: route oral; conditions: in vivo
[8] = Drug level in Swiss Webster mouse kidney at 70 mg/kg, po after 2 hrs by HPLC/UV analysis; conditions: read-out: Drug uptake
[9] = Induction of mutagenicity in Salmonella serovar Typhimurium TA 100 assessed as number of revertant colonies at 50 ug by Ames assay; format: toxicity, Salmonella enterica subsp. enterica serovar Typhimurium; conditions: in vivo
Summary of the method: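 Ames plate incorporation with S. Typhimurium TA98 and TA100, with or without Aroclor 1254-induced rat liver S9 (10% vol/vol). Compound was dissolved in sterile water and serially diluted to 1–500 μg/plate. Positive controls were 2-nitrofluorene and sodium azide without S9, and 2-aminoanthracene with S9; sterile water and DMSO served as vehicles. Revertant colonies and background lawn were scored. A mutagen was defined as a mean revertant count at least 2-fold over solvent control. Single experiment.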

Leishmania donovani [10] = experiment: Antileishmanial activity against Leishmania donovani promastigotes in BALB/c mouse assessed as inhibition of liver parasitemia at 30 mg/kg/day, ip administered for five days; format: functional, organism-based
Summary of the method: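 Murine VL model in L. donovani-infected mice. Compounds were dissolved in water and given i.p. or p.o. once daily for 5 days (4 days for one i.p. regimen). Liver parasitemia was compared with untreated controls by unpaired Student's t test, P ≤ 0.05.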

Leishmania donovani [11] = experiment: Antileishmanial activity against Leishmania donovani WR378 infected in golden Syrian hamster assessed as reduction in bone marrow parasitemia at 100 mg/kg/day, po administered for five days; format: functional; conditions: 120 h
Summary of the method: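 11-day golden hamster VL model adapted from an 8-day method, using L. donovani WR378 metacyclic promastigotes. Dosing was oral, once daily for 5 days. Animals were euthanized on day 11 post-infection. Liver, spleen and femoral bone marrow (flushed with Schneider's medium) were harvested.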

Structure (SMILES) | bioavailability [1] [%] | Tmax [2] [h] | Activity (Mus musculus [3]) | Activity (Mus musculus [4]) [mg/dL] | Cmax [5] [µM] | Tmax [6] [min] | Activity (Mus musculus [7]) | concentration at 2 h [8] [µM] | Activity [9] | Activity (Leishmania donovani [10]) | inhibition in vivo at 100 mg/kg/day (Leishmania donovani [11]) [%]
CCOc1cc(NC(=N)c2ccccn2)ccc1-c1ccc(-c2ccc(NC(=N)c3ccccn3)cc2OCC)o1 | 3.3 | 2 | Toxic | 8.1 | 0.4 | 5 |  |  |  |  | 
CC(C)Oc1cc(NC(=N)c2ccccn2)ccc1-c1ccc(-c2ccc(NC(=N)c3ccccn3)cc2OC(C)C)o1 |  |  |  |  |  |  | Non-toxic | 30.3 | 79 | Active | 92
